Test results as given in ChEMBL document CHEMBL4433251, “Discovery of BR102375, a new class of non-TZD PPARγ full agonist for the treatment of type 2 diabetes” (Bioorg Med Chem Lett, 2019).
Active and inactive are the calls of the source. No cut-off for these calls is given here.

Tests used:
[1] = molecular target: T1, Peroxisome proliferator-activated receptor gamma (Mus musculus) (UniProt P37238); experiment: Agonist activity at GAL4-tagged mouse PPARgamma LBD expressed in monkey CV1 cells assessed as receptor transactivation incubated for 24 hrs by luciferase reporter gene assay relative to telmisartan; format: cell-based
T1 sequence (whole entry): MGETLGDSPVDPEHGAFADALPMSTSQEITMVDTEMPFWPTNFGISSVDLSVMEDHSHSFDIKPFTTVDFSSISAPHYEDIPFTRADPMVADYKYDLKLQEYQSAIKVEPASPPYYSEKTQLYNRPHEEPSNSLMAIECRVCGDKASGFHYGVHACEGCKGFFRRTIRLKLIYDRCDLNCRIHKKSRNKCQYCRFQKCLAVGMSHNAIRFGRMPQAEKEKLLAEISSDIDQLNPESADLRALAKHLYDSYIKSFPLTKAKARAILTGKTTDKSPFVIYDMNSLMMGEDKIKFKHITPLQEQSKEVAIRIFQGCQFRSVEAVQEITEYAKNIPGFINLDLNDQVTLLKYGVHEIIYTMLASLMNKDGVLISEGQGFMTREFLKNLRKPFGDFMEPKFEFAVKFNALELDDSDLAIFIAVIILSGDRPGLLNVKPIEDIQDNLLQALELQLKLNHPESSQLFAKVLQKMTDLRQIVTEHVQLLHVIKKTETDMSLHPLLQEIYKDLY

Mus musculus [2] = experiment: Antidiabetic activity in db/db mouse assessed as reduction in random blood glucose level at 30 mg/kg, po administered daily once for 2 weeks; format: functional, organism-based
Mus musculus [3] = experiment: Antidiabetic activity in db/db mouse assessed as reduction in blood glucose level at 30 mg/kg, po administered daily once for 2 weeks and measured on day 14 by OGTT method; format: functional, organism-based
[4] = Toxicity in db/db mouse assessed as reduction in food intake at 30 mg/kg, po administered daily once and measured on day 7; format: organism-based; conditions: in vivo
Mus musculus [5] = experiment: Antidiabetic activity in db/db mouse assessed as reduction in body weight gain at 30 mg/kg, po administered daily once for 2 weeks; format: functional, organism-based
[6] = molecular target: T2, Peroxisome proliferator-activated receptor gamma (Homo sapiens, UniProt P37231); experiment: Agonist activity at PPARgamma (unknown origin) assessed as receptor transactivation after 24 hrs by TK-PPRE-Luc expressing cells based luciferase reporter gene assay
T2 sequence (P37231 whole entry): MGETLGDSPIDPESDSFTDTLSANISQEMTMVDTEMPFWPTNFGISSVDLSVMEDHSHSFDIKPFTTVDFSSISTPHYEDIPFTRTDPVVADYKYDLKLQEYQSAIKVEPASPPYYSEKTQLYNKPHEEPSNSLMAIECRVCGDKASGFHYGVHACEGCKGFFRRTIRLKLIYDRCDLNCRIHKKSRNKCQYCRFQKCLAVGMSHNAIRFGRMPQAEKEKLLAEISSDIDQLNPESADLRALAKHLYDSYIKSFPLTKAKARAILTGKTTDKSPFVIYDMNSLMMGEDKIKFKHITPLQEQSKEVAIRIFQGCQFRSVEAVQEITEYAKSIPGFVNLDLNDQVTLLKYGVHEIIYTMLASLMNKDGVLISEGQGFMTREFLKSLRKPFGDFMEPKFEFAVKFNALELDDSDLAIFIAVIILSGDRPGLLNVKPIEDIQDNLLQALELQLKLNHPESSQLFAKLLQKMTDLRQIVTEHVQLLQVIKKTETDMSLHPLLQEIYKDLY
Method in brief: (§1)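 Luciferase reporter gene assay in cells transfected with PPRE and luciferase genes; luciferase induction measured over a range of concentrations to derive EC50 and Amax; Amax expressed as a percentage relative to pioglitazone.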

[7] = molecular target: T3, Peroxisome proliferator-activated receptor gamma (Homo sapiens) (UniProt P37231); experiment: Agonist activity at PPARgamma (unknown origin) assessed as receptor transactivation after 24 hrs by TK-PPRE-Luc expressing cells based luciferase reporter gene assay relative to pioglitazone; method in brief: as §1
T3 sequence (whole entry): T2 sequence (P37231 whole entry)

[8] = Half life in mouse at 10 mg/kg, po; format: ADME, organism-based; conditions: in vivo
[9] = Stability in human liver microsomes assessed as parent compound remaining at 30 mins; format: ADME, Microsome; conditions: read-out: Stability
Method in brief: (§2)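 Compound incubated with liver microsomes (mouse, rat, dog, human) for 30 min; stability expressed as % of parent concentration remaining.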

CYP1A2 = molecular target: T4, CYP1A2 (Homo sapiens, UniProt P05177); experiment: Inhibition of CYP1A2 (unknown origin) assessed as enzyme remaining activity at 10 uM; format: ADME; conditions: read-out: INH
T4 sequence (P05177 whole entry): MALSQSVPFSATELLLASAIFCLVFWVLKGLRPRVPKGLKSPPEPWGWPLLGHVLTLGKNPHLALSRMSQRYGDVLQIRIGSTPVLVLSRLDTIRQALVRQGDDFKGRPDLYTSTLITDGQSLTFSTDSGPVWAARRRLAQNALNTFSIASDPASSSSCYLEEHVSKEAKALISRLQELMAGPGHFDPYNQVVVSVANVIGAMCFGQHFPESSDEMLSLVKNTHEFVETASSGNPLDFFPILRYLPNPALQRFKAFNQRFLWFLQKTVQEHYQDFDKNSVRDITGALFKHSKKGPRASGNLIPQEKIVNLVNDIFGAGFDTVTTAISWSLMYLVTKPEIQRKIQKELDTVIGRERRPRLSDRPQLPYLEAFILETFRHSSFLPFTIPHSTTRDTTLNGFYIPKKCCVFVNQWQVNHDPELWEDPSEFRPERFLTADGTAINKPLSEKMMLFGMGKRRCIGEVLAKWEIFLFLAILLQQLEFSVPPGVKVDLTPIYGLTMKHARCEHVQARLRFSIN
Method in brief: (§3)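 CYP isoforms 1A2, 2C9, 2C19, 2D6, 3A4: % remaining enzyme activity in presence of 10 uM compound.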

CYP2C19 = CYP2C19 (Homo sapiens, UniProt P33261); experiment: Inhibition of CYP2C19 (unknown origin) assessed as percentage remaining activity at 10 uM; format: ADME; conditions: read-out: INH; method in brief: as §3
Sequence of CYP2C19 (P33261 whole entry): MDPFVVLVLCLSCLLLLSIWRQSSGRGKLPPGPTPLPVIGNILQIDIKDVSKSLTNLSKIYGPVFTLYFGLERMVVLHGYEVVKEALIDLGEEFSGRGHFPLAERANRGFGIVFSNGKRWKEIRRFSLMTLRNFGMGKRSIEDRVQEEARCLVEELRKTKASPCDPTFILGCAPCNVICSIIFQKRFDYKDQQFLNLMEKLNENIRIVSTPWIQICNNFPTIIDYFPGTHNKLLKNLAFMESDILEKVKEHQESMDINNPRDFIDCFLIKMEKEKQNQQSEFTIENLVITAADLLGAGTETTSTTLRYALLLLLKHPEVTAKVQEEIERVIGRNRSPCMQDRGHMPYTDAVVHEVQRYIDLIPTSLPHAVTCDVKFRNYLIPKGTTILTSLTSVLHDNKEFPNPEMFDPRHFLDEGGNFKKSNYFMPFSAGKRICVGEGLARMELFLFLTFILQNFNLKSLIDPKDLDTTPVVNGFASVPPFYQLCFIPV

[10] = AUClast in mouse at 10 mg/kg, po; format: ADME, organism-based; parameters: dose 10 mg/kg, route oral, time 0 - last; conditions: in vivo
CYP2C9 = CYP2C9 (Homo sapiens, UniProt P11712); experiment: Inhibition of CYP2C9 (unknown origin) assessed as enzyme remaining activity at 10 uM; format: ADME; conditions: read-out: INH; method in brief: as §3
Sequence of CYP2C9 (P11712 whole entry): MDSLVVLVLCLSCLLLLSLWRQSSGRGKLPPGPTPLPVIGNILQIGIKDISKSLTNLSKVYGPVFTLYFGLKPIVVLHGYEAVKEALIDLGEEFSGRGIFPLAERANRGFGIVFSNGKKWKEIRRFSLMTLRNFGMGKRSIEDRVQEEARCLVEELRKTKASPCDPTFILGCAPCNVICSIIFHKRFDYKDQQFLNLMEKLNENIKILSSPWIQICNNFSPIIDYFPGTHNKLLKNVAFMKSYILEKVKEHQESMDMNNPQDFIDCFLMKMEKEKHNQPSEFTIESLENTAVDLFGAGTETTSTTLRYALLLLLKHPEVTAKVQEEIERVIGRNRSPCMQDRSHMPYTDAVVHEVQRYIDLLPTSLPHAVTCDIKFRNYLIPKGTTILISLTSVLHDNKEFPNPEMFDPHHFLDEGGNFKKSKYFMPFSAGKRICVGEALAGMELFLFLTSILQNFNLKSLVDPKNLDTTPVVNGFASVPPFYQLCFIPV

[11] = Stability in dog liver microsomes assessed as parent compound remaining at 30 mins; format: ADME, Canis lupus familiaris, Microsome; conditions: read-out: Stability; method in brief: as §2
hERG (KCNH2) = hERG (KCNH2) (Homo sapiens, UniProt Q12809); experiment: Inhibition of human ERG at 10 uM
Sequence of hERG (KCNH2) (Q12809 whole entry): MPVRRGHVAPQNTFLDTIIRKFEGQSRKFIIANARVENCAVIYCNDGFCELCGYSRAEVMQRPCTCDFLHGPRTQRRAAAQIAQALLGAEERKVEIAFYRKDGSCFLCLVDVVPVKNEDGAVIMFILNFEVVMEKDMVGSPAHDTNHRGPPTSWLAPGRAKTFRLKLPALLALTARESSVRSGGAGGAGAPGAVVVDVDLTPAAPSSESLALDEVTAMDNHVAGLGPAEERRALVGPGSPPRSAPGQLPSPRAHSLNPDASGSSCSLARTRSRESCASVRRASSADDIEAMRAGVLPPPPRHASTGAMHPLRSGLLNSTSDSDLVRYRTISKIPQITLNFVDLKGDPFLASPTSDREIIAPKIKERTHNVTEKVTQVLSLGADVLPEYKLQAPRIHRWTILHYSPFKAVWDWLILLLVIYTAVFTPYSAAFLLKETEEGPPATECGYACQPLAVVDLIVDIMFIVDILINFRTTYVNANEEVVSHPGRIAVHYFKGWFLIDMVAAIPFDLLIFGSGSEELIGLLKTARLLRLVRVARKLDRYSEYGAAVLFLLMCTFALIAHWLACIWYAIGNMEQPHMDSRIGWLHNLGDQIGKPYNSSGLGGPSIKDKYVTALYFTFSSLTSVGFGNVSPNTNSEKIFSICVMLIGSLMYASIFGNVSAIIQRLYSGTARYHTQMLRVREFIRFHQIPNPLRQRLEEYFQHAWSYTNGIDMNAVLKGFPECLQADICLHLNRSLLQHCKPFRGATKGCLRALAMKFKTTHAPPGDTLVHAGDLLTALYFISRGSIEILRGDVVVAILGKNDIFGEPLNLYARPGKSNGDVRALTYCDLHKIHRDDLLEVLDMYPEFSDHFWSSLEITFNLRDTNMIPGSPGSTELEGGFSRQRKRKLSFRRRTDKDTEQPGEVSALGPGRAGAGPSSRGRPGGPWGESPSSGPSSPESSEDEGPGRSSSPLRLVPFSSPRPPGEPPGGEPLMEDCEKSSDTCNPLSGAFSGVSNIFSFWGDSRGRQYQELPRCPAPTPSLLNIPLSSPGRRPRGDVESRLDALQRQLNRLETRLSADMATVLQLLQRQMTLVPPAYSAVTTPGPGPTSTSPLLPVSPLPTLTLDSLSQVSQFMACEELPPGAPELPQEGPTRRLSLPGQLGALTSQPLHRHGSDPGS
Method in brief: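 hERG: % inhibition measured at 10 µM.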

CYP2D6 = CYP2D6 (Homo sapiens, UniProt P10635); experiment: Inhibition of CYP2D6 (unknown origin) assessed as percentage remaining activity at 10 uM; format: ADME; conditions: read-out: INH; method in brief: as §3
Sequence of CYP2D6 (P10635 whole entry): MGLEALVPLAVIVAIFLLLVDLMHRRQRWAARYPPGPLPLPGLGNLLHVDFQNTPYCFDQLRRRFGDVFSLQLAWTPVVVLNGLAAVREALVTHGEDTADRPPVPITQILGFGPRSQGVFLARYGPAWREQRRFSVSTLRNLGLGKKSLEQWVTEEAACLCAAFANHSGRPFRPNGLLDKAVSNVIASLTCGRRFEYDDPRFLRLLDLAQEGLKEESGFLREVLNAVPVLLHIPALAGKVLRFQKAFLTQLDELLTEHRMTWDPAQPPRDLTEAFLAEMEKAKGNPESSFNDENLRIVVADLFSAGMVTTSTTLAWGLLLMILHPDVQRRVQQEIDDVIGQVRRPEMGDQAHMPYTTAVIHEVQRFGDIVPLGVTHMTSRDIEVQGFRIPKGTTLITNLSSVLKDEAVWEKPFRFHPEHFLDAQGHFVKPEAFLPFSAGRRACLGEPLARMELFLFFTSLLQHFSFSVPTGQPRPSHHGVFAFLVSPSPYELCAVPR

[12] = Stability in rat liver microsomes assessed as parent compound remaining at 30 mins; format: ADME, Microsome; conditions: read-out: Stability; method in brief: as §2
[13] = Tmax in mouse at 10 mg/kg, po; format: ADME, organism-based; conditions: in vivo
CYP3A4 = CYP3A4 (Homo sapiens, UniProt P08684); experiment: Inhibition of CYP3A4 (unknown origin) assessed as percentage remaining activity at 10 uM; format: ADME; conditions: read-out: INH; method in brief: as §3
Sequence of CYP3A4 (P08684 whole entry): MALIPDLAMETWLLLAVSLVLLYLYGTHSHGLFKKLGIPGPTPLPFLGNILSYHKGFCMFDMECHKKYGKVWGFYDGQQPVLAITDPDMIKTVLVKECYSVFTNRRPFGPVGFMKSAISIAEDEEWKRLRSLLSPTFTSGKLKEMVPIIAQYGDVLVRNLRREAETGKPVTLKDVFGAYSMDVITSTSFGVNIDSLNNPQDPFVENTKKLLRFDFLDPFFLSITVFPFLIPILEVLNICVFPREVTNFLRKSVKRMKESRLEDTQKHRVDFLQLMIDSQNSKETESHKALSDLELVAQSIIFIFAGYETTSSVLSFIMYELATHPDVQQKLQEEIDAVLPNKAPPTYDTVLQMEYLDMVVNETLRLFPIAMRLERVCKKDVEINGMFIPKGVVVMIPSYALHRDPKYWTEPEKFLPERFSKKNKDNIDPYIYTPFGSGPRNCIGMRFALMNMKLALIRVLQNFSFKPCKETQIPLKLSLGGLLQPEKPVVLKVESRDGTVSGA

[14] = Stability in mouse liver microsomes assessed as parent compound remaining at 30 mins; format: ADME, Microsome; conditions: read-out: Stability; method in brief: as §2
[15] = Cmax in mouse at 10 mg/kg, po; format: ADME, organism-based; parameters: dose 10 mg/kg, route oral; conditions: in vivo

| Compound | %max [1] [%] | EC50 [6] [µM] | %max [7] [%] | other results |
| --- | --- | --- | --- | --- |
| CCCCc1nc(C)c(Cc2nc(C)ns2)c(=O)n1Cc1ccc(-c2ccccc2-c2noc(=O)[nH]2)cc1 | 93 |  |  |  |
| CCc1ccc(CCOc2ccc(CC3SC(=O)NC3=O)cc2)nc1 (stereo not drawn) [PIOGLITAZONE] |  |  |  | Activity (Mus musculus [2]): Active; Activity (Mus musculus [3]): Active; Activity [4]: Toxic; Activity (Mus musculus [5]): inactive |
| CCCCc1nc(C(C)C)c(Cc2nnc(C)s2)c(=O)n1Cc1ccc(-c2ccccc2-c2noc(=O)[nH]2)cc1 | 79 |  |  |  |
| CCCCc1nc(C(C)C)c(Cc2nc(C)no2)c(=O)n1Cc1ccc(-c2ccccc2-c2noc(=O)[nH]2)cc1 | 207 | 1.05 | 93 |  |
| CCCCc1nc(C(C)C)c(Cc2nc(C(C)(C)C)no2)c(=O)n1Cc1ccc(-c2ccccc2-c2noc(=O)[nH]2)cc1 |  | 0.59 | 123 | half-life [8]: 49.2 min; remaining at 0.5 h [9]: 12%; activity at 10 µM (CYP1A2): 92%; activity at 10 µM (CYP2C19): 78%; AUC(0-t) [10]: 581 ng·h/mL; activity at 10 µM (CYP2C9): 33%; remaining at 0.5 h [11]: 13%; inhibition at 10 µM (hERG (KCNH2)): 16%; activity at 10 µM (CYP2D6): 89%; remaining at 0.5 h [12]: 13%; Tmax [13]: 19.8 min; activity at 10 µM (CYP3A4): 50%; remaining at 0.5 h [14]: 24%; Cmax [15]: 547 ng/mL |
| CCCCc1nc(C)c(Cc2noc(C(C)C)n2)c(=O)n1Cc1ccc(-c2ccccc2-c2noc(=O)[nH]2)cc1 | 233 |  |  |  |
| CCCCc1nc(C(C)C)c(Cc2nnc(C(C)(C)C)s2)c(=O)n1Cc1ccc(-c2ccccc2-c2noc(=O)[nH]2)cc1 | 180 |  |  |  |
| CCCCc1nc(C(C)C)c(Cc2nnc(-c3ccc(OC)cc3)o2)c(=O)n1Cc1ccc(-c2ccccc2-c2noc(=O)[nH]2)cc1 | 73 |  |  |  |
| CCCCc1nc(C(C)C)c(Cc2nnc(C)o2)c(=O)n1Cc1ccc(-c2ccccc2-c2noc(=O)[nH]2)cc1 | 80 |  |  |  |
| CCCCc1nc(C(C)C)c(Cc2nc(C3CC3)no2)c(=O)n1Cc1ccc(-c2ccccc2-c2noc(=O)[nH]2)cc1 |  | 2.55 | 102 |  |
| CCCCc1nc(C)c(Cc2nc(C3CC3)no2)c(=O)n1Cc1ccc(-c2ccccc2-c2noc(=O)[nH]2)cc1 |  | 4.25 | 89 |  |
| CCCCc1nc(C(C)C)c(Cc2nc(C)ns2)c(=O)n1Cc1ccc(-c2ccccc2-c2noc(=O)[nH]2)cc1 | 79 |  |  |  |
| CCCCc1nc(C)c(Cc2nnc(-c3ccc(F)cc3)[nH]2)c(=O)n1Cc1ccc(-c2ccccc2-c2noc(=O)[nH]2)cc1 | 71 |  |  |  |
| CCCCc1nc(C)c(Cc2noc(C(C)(C)C)n2)c(=O)n1Cc1ccc(-c2ccccc2-c2noc(=O)[nH]2)cc1 | 258 |  |  |  |
| CCCCc1nc(C)c(Cc2nc(C)no2)c(=O)n1Cc1ccc(-c2ccccc2-c2noc(=O)[nH]2)cc1 | 136 |  |  |  |
| CCCCc1nc(C)c(Cc2nc(C)n[nH]2)c(=O)n1Cc1ccc(-c2ccccc2-c2noc(=O)[nH]2)cc1 | 61 |  |  |  |
| CCCCc1nc(C)c(Cc2nc(C(C)C)no2)c(=O)n1Cc1ccc(-c2ccccc2-c2noc(=O)[nH]2)cc1 |  | 1.32 | 101 |  |
| CCCCc1nc(C)c(Cc2nc(CCOC)no2)c(=O)n1Cc1ccc(-c2ccccc2-c2noc(=O)[nH]2)cc1 |  | 4.21 | 68 |  |
| CCCCc1nc(C)c(Cc2nnc(C)s2)c(=O)n1Cc1ccc(-c2ccccc2-c2noc(=O)[nH]2)cc1 | 71 |  |  |  |

Continued, in another order:

| %max [1] [%] | EC50 [6] [µM] | %max [7] [%] | Compound | other results |
| --- | --- | --- | --- | --- |
|  | 1.38 | 72 | CCCCc1nc(C)c(Cc2nc(Cc3cc(F)cc(F)c3)no2)c(=O)n1Cc1ccc(-c2ccccc2-c2noc(=O)[nH]2)cc1 |  |
| 150 |  |  | CCCCc1nc(C)c(Cc2noc(-c3ccccc3F)n2)c(=O)n1Cc1ccc(-c2ccccc2-c2noc(=O)[nH]2)cc1 |  |
|  | 2.41 | 81 | CCCCc1nc(C)c(Cc2nc(Cc3ccc(F)cc3)no2)c(=O)n1Cc1ccc(-c2ccccc2-c2noc(=O)[nH]2)cc1 |  |
|  | 1.14 | 92 | CCCCc1nc(C(C)C)c(Cc2nc(Cc3ccccc3)no2)c(=O)n1Cc1ccc(-c2ccccc2-c2noc(=O)[nH]2)cc1 |  |
|  | 1.75 | 105 | CCCCc1nc(C)c(Cc2nc(Cc3ccccc3)no2)c(=O)n1Cc1ccc(-c2ccccc2-c2noc(=O)[nH]2)cc1 |  |
|  | 1.39 | 82 | CCCCc1nc(C)c(Cc2nc(Cc3cccc(F)c3)no2)c(=O)n1Cc1ccc(-c2ccccc2-c2noc(=O)[nH]2)cc1 |  |
|  | 3.39 | 60 | CCCCc1nc(C)c(Cc2nc(COC)no2)c(=O)n1Cc1ccc(-c2ccccc2-c2noc(=O)[nH]2)cc1 |  |
|  | 1.48 | 80 | CCCCc1nc(C(C)C)c(Cc2nc(Cc3ccc(F)cc3)no2)c(=O)n1Cc1ccc(-c2ccccc2-c2noc(=O)[nH]2)cc1 |  |
